Yeast fitness data for 167 variants are collected here from the RNAGym collection of RNA variant scans (doi:10.1126/science.aae0568).

Fewer inactive variants are shown than the library holds.

B1: tRNA (parent)
chain: GUUCCGUUGGCGUAAUGGUAACGCGUCUCCCUCCUAAGGAGAAGACUGCGGGUUCGAGUCCCGUACGGAACG

In the data set the parent is B1. As to the kind of experiment: yeast fitness relative to wild type (ratio to wild type); higher = fitter; tRNA-Arg(CCU), competitive growth, 37 C, YPD. The method in brief: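 Changes in genotype frequencies gave Darwinian fitness relative to wild type. Frequencies were read by 100-nucleotide paired-end sequencing of gene amplicons before and after pooled Saccharomyces cerevisiae strains, carrying tRNA-Arg(CCU) gene variants at the native locus, were competed in YPD at 37°C for 24 hours in six replicates. A genotype was kept only with ≥ 100 starting reads, and estimates < 0.5 were set to 0.5.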
Regarding G9A U28C A37U U47A C61U, the yeast fitness turned out to be 0.871.
Turning to G9A C33U, the yeast fitness came out at 0.897.
As for G9A U26G A57U, the figure is 0.631; as for G9A U28A A45G, 0.645.
As for G9A A40C A70U, the figure is 0.74; as for G9A A42C G58A, 0.917; as for G9A A70G, 1.06.
As for G9C A14G C55G C61U, the yeast fitness is ≤ 0.5.
As to G9A U54A, the yeast fitness worked out at 0.696.
For G9A U13A A69U, the yeast fitness came to 0.811.
As to G9A U13A A69C, the yeast fitness is 0.809.
With G9A U32C C33G A37G G52A C55U A65U, the yeast fitness was determined as 0.583.
Turning to G9A C24G C34G A69U, the yeast fitness turned out to be 0.533.
As for G9A G25C C30U G51C G58U, the figure is ≤ 0.5.
As for G9C A14C C66U, the figure is ≤ 0.5.
Regarding G9A A36C A40C A45C, the yeast fitness was ≤ 0.5.
With G9A G10C C34A, the yeast fitness is ≤ 0.5.
In the case of G9A G17C C29G, the yeast fitness was 0.567.
As for G9A U26G C60A, the yeast fitness came out at 0.539.
For the variant G9A C24G C49U C55G G58A, the yeast fitness was ≤ 0.5.
For G9A U28C G44A G68C, the yeast fitness was ≤ 0.5.
For the variant G9A C60G, the yeast fitness is 0.629.
In the case of G9A G12C C31A C33G A45G A70U, the yeast fitness is ≤ 0.5.
Consider G9A C24A C49A A57C, for which the yeast fitness was ≤ 0.5.
For the variant G9A C29G G44A, the yeast fitness came out at 0.614.
On to G9A A65G G68C, for which the yeast fitness came out at 0.594.
With G9A G58A, the yeast fitness turned out to be 0.918.
G9A C34G C66U: the yeast fitness was ≤ 0.5.
With G9C A42G, the yeast fitness stood at 0.673.
As for G9C A42U, the yeast fitness was determined as 0.624.
Regarding G9A A42G, the yeast fitness was determined as 0.96.
Regarding G9A A42C, the yeast fitness stood at 0.855.
Take G9A A42U: the yeast fitness is 0.87.
As for G9C A21G G44C U47C, the figure is ≤ 0.5.
As for G9A C11U G48A, the yeast fitness was 0.715.
For G9A C27G C29A C49G, the yeast fitness was ≤ 0.5.
For the variant G9A C27G C31G A36U A40G G48A G52A C60A, the yeast fitness was 0.575.
As to G9A C33U C55G, the yeast fitness is 0.66.
To G9A C34U belongs 0.793; to G9A C34A, 0.704; to G9A U47A A69U, 0.676.
As for G9A A21G C33A C62U G63C A70C, the yeast fitness was ≤ 0.5.
On to G9A A21U A36G A40C, for which the yeast fitness was ≤ 0.5.
As to G9A G68A A69C, the yeast fitness worked out at 0.802.
Turning to G9A U28C G38A G44A G51C G58C, the yeast fitness is ≤ 0.5.
G9A C29U U47A A57G: the yeast fitness is ≤ 0.5.
As for G9C A57C, the figure is 0.56; as for G9A G38C, 0.758; as for G9A C11A G58C, ≤ 0.5.
For the variant G9A A36U G39A G52C, the yeast fitness was ≤ 0.5.
Consider G9A C29U U47A A65U, for which the yeast fitness is ≤ 0.5.
With G9A G18A C24A G39A A43C, the yeast fitness was 0.558.
As to G9A G23A G25C U28C, the yeast fitness is ≤ 0.5.
On to G9A C62A C66U, for which the yeast fitness was ≤ 0.5.
Consider G9C A21G C66U A69U, for which the yeast fitness was ≤ 0.5.
In the case of G9A A37C A45U, the yeast fitness is ≤ 0.5.
For the variant G9A G12C G25C C30G C31A G50A G51C, the yeast fitness was ≤ 0.5.
For the variant G9A G25U A36U G56C A65C, the yeast fitness is 0.717.
In the case of G9A C30G G68U, the yeast fitness was ≤ 0.5.
For the variant G9A C11U G67C, the yeast fitness was found to be 0.697.
Take G9A C46G U53C A65G: the yeast fitness is ≤ 0.5.
Consider G9A G12A C22U U53G, for which the yeast fitness was ≤ 0.5.
To G9C A14G A45G belongs ≤ 0.5.
Regarding G9A C27G C31U C49G G58C, the yeast fitness is ≤ 0.5.
Take G9A G12U A14U A65U: the yeast fitness was ≤ 0.5.
As to G9A G18A C60G, the yeast fitness is ≤ 0.5.
With G9C C11A A15U C24G C33G G38C A43G C61G, the yeast fitness was ≤ 0.5.
As to G9A C24A G38A, the yeast fitness is ≤ 0.5.
Regarding G9A G12A C49U, the yeast fitness was 0.692.
As for G9A C33U A37U, the yeast fitness stood at 0.605.
G9C A21U U54A A70G: the yeast fitness is ≤ 0.5.
In the case of G9A C30G U32C A40G G50C A57U, the yeast fitness is ≤ 0.5.
To G9C A36U A45C G52A belongs ≤ 0.5; to G9C A15C C34G, ≤ 0.5.
Regarding G9A U16C C30G C34G A40G C61G A69G, the yeast fitness was ≤ 0.5.
As for G9C A15C C29A G58A C61G A70U, the figure is ≤ 0.5; as for G9A U35A A37U C46U A65C, 0.633; as for G9C A42G C62G A69G, ≤ 0.5.
For G9C A43U C49A, the yeast fitness is ≤ 0.5.
With G9A G12U A14U A37U C49G C60G, the yeast fitness is ≤ 0.5.
To G9A A21G U59A belongs 0.731; to G9C A15U U28G A42U, ≤ 0.5.
G9A C31U A40G G52C A65G A69G: the yeast fitness is ≤ 0.5.
To G9A U59A belongs 0.936; to G9A C49A, 0.654.
To G9A C49G belongs 0.896; to G9A U26C C49U, 0.685.
In the case of G9A C62G, the yeast fitness was 0.896.
Turning to G9A C62U, the yeast fitness worked out at 0.916.
With G9A C11U A36C G68C, the yeast fitness is ≤ 0.5.
G9A G50A C55U: the yeast fitness is 0.59.
Take G9C A14C A20U G23C C31U C55U: the yeast fitness was ≤ 0.5.
As to G9A C11A C24U C34A A37U C62A C66A, the yeast fitness was ≤ 0.5.
Consider G9A C11G C24G A42U, for which the yeast fitness was ≤ 0.5.
As for G9A A21G C29G C31A C34G, the figure is ≤ 0.5.
To G9C A15C G52C belongs ≤ 0.5.
Consider G9A A40C A69U, for which the yeast fitness was 0.722.
In the case of G9A C24G U35C C49U C61G, the yeast fitness is ≤ 0.5.
On to G9A U16A A42C U53C A65C, for which the yeast fitness is ≤ 0.5.
As to G9A C62U A70U, the yeast fitness came out at 0.68.
Turning to G9A C11G C55G G63C G67C, the yeast fitness was 0.578.
G9A G23C A45G: the yeast fitness is 0.575.
G9A C11U A36C C49G U53G: the yeast fitness was ≤ 0.5.
With G9A G63C, the yeast fitness came out at 0.872.
Regarding G9A G48A G50C, the yeast fitness is 0.581.
As to G9C A14G U16G G23A C33A G44A C66U, the yeast fitness is ≤ 0.5.
To G9A U53A belongs 0.701.
For the variant G9A U35A A43C, the yeast fitness is ≤ 0.5.
Consider G9A A21G A40G A43C U54A, for which the yeast fitness is ≤ 0.5.
With G9A G68A, the yeast fitness turned out to be 0.864.
G9A C24G C27U G44C C61G: the yeast fitness was ≤ 0.5.
In the case of G9A A40U A65U, the yeast fitness was determined as 0.718.
As to G9A C24A U59A, the yeast fitness was ≤ 0.5.
For the variant G9A C11G C24G U32A G58C, the yeast fitness was ≤ 0.5.
Turning to G9A G10A U28C, the yeast fitness was ≤ 0.5.
Regarding G9A C11A G38C C60G, the yeast fitness was ≤ 0.5.
As to G9A A21C G25C U64A G67A, the yeast fitness was ≤ 0.5.
As for G9A C11U A15C A20G G48A C60G, the yeast fitness stood at 0.662.
Take G9A C22A A57G: the yeast fitness is 0.628.
On to G9A G12U A14U U53A, for which the yeast fitness was 0.529.
As for G9A C22U C30A C49A C55A C62U C66U, the yeast fitness was ≤ 0.5.
As for G9C A21G C60A, the yeast fitness was ≤ 0.5.
On to G9A A37G, for which the yeast fitness worked out at 0.795.
As to G9A G10C G17A G25A, the yeast fitness was ≤ 0.5.
For G9A C30A G39A U47A G63C, the yeast fitness is ≤ 0.5.
For G9A U13G A36G U59A, the yeast fitness was found to be 0.68.
As for G9A A20U C66U, the figure is 0.529; as for G9A C31U U53A, 0.638; as for G9C A42U C62G, ≤ 0.5.
For the variant G9A C11U C31U U59A, the yeast fitness was ≤ 0.5.
To G9A C11U A36C G48C belongs ≤ 0.5.
Turning to G9A C29U, the yeast fitness was found to be 0.914.
As for G9C A37U, the yeast fitness amounted to 0.663.
Turning to G9C A21G A69U, the yeast fitness is 0.512.
Take G9A A37G A57U C66U: the yeast fitness is ≤ 0.5.
Turning to G9C A37G G41A G50A, the yeast fitness was determined as 0.532.
On to G9C A14G A57U C60A C61G, for which the yeast fitness is ≤ 0.5.
As for G9A A36G G67C, the yeast fitness turned out to be 0.664.
With G9A A36U G39A, the yeast fitness came out at 0.535.
In the case of G9A C31U A37C G63A, the yeast fitness is ≤ 0.5.
As for G9A C34U A69U, the figure is 0.549.
In the case of G9A C31A A42C, the yeast fitness turned out to be 0.54.
Consider G9A C31G A65C, for which the yeast fitness is ≤ 0.5.
G9C A14G C29U A36C A45G G67U: the yeast fitness was ≤ 0.5.
As to G9A C29U C46U C66U, the yeast fitness stood at 0.637.
Turning to G9A A21U C34G G39A C55U C61G, the yeast fitness is ≤ 0.5.
Turning to G9A A21U G44A C55G, the yeast fitness was 0.584.
Regarding G9A A40C G68A, the yeast fitness is ≤ 0.5.
As for G9A C24U C30U U32G A65C C66G, the figure is ≤ 0.5; as for G9A C66A, 0.775; as for G9A C66G, 0.703.
To G9A G38A C62U belongs 0.939; to G9C A15U C60G C61G G68C, ≤ 0.5.
Regarding G9A A40U, the yeast fitness turned out to be 1.06.
Consider G9A A40C C49U, for which the yeast fitness came out at 0.713.
Regarding G9C A14C A15U G23A C34A, the yeast fitness was ≤ 0.5.
As for G9A C11G C24G C27A U28C A65U, the yeast fitness is ≤ 0.5.
As to G9A A43G U59A A69G, the yeast fitness is ≤ 0.5.
As for G9A A42G C62A, the figure is ≤ 0.5; as for G9C A15U C24U U53G C62G, ≤ 0.5.
To G9A C22A C61U belongs 0.622.
Take G9A C24U: the yeast fitness is 0.997.
In the case of G9A C24G, the yeast fitness amounted to 0.594.
For G9A U13A, the yeast fitness was found to be 1.03.
Turning to G9A C29A G50A A69C, the yeast fitness is ≤ 0.5.
Turning to G9C A20C C27U G39A G56A G58C, the yeast fitness is ≤ 0.5.
G9A U16G A42C: the yeast fitness stood at 0.955.
